Each block holds one molecule with its values, some of them ahead of it. Active and inactive are the calls of the source. The rule behind the calls is not given here.
Legend:
HOP-62 = assay: Cytotoxicity against human HOP62 cells after 72 hrs by MTT assay; assay type: functional, cell-based; conditions: HOP-62, 72 h
Method in brief: (§1)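 Cells grown in RPMI with 10% FCS, 2 mM glutamine and antibiotics at 37 °C, 5% CO2, seeded at 2 × 10³ cells/well. Treated 72 h, then MTT 0.4 mg/ml for 4 h at 37 °C. Formazan dissolved in DMSO, absorbance read at 560 nm. Untreated wells and cell-free wells as controls. IC50 taken from dose–response curves.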

OVCAR-3 = assay: Cytotoxicity against human OVCAR3 cells after 72 hrs by MTT assay; assay type: functional, cell-based; conditions: OVCAR-3, 72 h
DU-145 = assay: Cytotoxicity against human DU145 cells after 72 hrs by MTT assay; assay type: functional, cell-based; conditions: DU-145, 72 h
HT-29 = assay: Cytotoxicity against human HT-29 cells after 72 hrs by MTT assay; assay type: functional, cell-based; conditions: HT-29, 72 h; method in brief: as §1
[1] = Cytotoxicity against human SKHEP1 cells after 72 hrs by MTT assay; assay type: functional, cell-based; conditions: SK-HEP1, 72 h
COLO 205 = assay: Cytotoxicity against human COLO205 cells after 72 hrs by MTT assay; assay type: functional, cell-based; conditions: COLO 205, 72 h; method in brief: as §1
[2] = Cytotoxicity against human ColoR cells after 72 hrs by MTT assay; assay type: functional, cell-based; method in brief: as §1
HCT-116 = assay: Cytotoxicity against human HCT116 cells after 72 hrs by MTT assay; assay type: functional, cell-based; conditions: HCT-116, 72 h; method in brief: as §1
CAKI-1 = assay: Cytotoxicity against human Caki1 cells after 72 hrs by MTT assay; assay type: functional, cell-based; conditions: CAKI-1, 72 h
SQ20B [3] = assay: Cytotoxicity against human SQ20B cells after 72 hrs by MTT assay; assay type: functional, cell-based; method in brief: as §1
[4] = biological target: Regulatory-associated protein of mTOR (Homo sapiens) (UniProt Q8N122); assay: Binding affinity to raptor in human SQ20B cells after 10 to 12 hrs by pull down assay; assay type: cell-based
Regulatory-associated protein of mTOR (Homo sapiens), sequence (Q8N122 whole entry): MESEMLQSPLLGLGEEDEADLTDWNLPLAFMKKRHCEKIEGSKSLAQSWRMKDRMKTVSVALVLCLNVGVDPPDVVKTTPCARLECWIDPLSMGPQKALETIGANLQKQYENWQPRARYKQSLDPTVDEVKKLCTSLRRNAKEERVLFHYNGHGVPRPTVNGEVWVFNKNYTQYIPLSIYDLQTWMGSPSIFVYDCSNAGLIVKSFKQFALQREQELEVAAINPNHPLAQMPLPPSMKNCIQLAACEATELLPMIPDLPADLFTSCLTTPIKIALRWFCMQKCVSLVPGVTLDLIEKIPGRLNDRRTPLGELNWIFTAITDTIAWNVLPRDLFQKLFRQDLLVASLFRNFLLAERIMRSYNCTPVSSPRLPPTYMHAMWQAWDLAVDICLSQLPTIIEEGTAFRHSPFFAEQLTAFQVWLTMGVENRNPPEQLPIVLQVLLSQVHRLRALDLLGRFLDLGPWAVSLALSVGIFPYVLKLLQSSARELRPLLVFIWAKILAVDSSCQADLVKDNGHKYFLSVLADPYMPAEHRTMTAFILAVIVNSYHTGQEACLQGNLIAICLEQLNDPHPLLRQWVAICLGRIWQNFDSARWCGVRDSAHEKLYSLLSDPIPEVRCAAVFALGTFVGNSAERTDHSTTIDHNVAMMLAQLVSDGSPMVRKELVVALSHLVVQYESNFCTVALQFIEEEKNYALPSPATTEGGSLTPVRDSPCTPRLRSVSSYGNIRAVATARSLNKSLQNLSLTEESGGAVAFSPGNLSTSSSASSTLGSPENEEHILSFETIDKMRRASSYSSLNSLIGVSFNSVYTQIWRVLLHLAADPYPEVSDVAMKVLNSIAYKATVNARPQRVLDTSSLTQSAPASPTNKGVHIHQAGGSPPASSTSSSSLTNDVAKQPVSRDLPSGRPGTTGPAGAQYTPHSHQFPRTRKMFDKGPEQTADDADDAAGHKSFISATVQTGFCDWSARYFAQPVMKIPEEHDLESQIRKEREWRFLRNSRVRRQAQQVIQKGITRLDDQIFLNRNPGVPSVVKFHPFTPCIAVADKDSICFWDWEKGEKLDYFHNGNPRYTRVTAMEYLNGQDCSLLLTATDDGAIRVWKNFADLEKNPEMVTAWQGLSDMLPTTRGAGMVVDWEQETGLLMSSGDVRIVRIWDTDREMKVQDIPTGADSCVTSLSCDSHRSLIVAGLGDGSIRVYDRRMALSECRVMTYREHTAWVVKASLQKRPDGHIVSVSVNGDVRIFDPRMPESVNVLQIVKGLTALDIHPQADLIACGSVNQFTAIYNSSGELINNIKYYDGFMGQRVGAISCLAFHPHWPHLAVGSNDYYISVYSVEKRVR

[5] = biological target: T1, 3-phosphoinositide-dependent protein kinase 1 (Homo sapiens) (UniProt O15530); assay: Binding affinity to PDK1 in human SQ20B cells after 10 to 12 hrs by pull down assay; assay type: cell-based
T1 sequence (whole entry): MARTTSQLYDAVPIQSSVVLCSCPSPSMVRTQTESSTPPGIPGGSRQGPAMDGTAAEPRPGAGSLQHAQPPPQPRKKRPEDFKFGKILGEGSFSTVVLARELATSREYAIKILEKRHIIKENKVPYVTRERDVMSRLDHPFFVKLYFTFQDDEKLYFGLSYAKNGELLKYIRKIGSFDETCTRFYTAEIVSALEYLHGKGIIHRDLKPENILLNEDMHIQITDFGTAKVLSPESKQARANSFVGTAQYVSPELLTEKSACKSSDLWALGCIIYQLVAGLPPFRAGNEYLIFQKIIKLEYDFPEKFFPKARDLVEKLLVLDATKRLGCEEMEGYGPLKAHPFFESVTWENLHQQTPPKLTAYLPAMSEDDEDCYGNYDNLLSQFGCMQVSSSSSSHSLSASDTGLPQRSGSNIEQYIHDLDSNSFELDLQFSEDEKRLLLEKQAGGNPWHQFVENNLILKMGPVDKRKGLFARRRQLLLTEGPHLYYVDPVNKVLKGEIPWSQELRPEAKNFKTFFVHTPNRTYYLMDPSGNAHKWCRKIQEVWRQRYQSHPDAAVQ

[6] = biological target: T2, RAC-alpha serine/threonine-protein kinase (Homo sapiens, UniProt P31749); assay: Binding affinity to Akt in human SQ20B cells after 10 to 12 hrs by pull down assay; assay type: cell-based
T2 sequence (P31749 whole entry): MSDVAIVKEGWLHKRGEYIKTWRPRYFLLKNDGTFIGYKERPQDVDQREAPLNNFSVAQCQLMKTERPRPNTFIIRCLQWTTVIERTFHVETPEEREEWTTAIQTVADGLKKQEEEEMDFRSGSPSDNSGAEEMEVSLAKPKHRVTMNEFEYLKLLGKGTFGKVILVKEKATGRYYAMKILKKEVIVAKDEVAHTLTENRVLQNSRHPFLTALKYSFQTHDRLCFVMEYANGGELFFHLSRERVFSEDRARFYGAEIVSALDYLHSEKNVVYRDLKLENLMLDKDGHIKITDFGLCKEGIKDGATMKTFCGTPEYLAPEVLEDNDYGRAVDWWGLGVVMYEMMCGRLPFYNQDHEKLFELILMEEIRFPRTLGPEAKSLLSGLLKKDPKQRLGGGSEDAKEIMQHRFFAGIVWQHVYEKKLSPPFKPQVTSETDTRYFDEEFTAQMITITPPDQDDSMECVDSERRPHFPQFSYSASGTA

SQ20B [7] = assay: Binding affinity to PI3K in human SQ20B cells after 10 to 12 hrs by pull down assay; assay type: cell-based
mTORC1 (Homo sapiens) [8] = biological target: T3, mTORC1 (Homo sapiens) (UniProt P42345+Q8N122+Q9BVC4); assay: Inhibition of mTORC1 in human SQ20B cells assessed as AKT phosphorylation after 10 to 12 hrs by pull down assay; assay type: cell-based
T3 sequence (Q8N122 whole entry, looked up, other chains not shown): as the sequence (Q8N122 whole entry) above
T3 sequence (Q9BVC4 whole entry, looked up, other chains not shown): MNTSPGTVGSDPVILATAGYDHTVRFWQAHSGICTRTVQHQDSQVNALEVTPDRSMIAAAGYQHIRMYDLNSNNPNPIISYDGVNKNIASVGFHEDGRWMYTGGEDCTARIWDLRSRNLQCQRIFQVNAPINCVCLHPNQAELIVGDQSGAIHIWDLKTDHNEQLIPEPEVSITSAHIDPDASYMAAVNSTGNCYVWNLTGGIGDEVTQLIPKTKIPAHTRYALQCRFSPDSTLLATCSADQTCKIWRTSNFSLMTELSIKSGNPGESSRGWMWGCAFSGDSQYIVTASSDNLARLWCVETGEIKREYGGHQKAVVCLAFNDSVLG

[9] = biological target: Rapamycin-insensitive companion of mTOR (Homo sapiens) (UniProt Q6R327); assay: Binding affinity to rictor in human SQ20B cells after 10 to 12 hrs by pull down assay; assay type: cell-based
Rapamycin-insensitive companion of mTOR (Homo sapiens), sequence (Q6R327 whole entry): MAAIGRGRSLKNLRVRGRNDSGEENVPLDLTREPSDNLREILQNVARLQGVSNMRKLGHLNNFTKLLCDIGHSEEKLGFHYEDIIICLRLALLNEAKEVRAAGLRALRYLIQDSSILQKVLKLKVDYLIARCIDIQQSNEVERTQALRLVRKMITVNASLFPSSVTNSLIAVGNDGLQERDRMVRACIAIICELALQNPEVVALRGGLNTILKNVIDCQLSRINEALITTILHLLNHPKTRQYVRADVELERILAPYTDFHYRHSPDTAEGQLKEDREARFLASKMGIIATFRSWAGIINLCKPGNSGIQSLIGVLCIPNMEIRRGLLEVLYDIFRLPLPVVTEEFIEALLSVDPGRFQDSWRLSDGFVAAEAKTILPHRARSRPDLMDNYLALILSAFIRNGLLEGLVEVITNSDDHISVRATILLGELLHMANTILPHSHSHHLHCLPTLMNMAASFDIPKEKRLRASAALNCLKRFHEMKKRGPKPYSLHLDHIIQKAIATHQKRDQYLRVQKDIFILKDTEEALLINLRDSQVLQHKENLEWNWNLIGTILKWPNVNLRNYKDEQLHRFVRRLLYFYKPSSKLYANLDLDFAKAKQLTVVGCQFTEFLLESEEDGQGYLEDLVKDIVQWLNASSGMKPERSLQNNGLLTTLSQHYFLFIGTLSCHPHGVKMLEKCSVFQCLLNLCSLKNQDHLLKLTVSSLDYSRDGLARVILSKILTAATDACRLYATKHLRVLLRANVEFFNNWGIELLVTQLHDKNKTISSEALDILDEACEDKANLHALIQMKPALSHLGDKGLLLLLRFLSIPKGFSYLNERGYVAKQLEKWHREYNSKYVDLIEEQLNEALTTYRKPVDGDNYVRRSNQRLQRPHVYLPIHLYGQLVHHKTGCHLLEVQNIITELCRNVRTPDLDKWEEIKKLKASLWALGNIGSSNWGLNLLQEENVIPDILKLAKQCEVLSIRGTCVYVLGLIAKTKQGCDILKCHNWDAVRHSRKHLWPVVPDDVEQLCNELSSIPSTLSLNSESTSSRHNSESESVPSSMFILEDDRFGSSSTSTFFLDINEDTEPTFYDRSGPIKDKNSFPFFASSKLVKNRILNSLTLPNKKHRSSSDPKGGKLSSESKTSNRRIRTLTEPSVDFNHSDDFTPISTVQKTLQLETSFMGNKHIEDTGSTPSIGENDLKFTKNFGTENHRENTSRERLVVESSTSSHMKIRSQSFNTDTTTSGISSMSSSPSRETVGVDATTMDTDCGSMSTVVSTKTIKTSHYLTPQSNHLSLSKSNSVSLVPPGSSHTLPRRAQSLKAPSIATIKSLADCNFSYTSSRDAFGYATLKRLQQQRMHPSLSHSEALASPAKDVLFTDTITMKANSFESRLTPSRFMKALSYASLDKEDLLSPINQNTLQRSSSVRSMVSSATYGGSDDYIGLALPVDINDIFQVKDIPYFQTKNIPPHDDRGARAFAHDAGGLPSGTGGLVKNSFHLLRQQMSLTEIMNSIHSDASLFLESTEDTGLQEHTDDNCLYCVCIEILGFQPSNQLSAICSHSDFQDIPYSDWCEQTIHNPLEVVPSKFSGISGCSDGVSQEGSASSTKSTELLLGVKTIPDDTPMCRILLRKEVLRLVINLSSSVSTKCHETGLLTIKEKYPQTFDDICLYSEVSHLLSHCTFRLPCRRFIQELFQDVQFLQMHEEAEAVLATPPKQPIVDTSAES

mTORC1 (Homo sapiens) [10] = biological target: T3, mTORC1 (Homo sapiens); assay: Inhibition of mTORC1 in human SQ20B cells assessed as inhibition of S6 ribosomal protein phosphorylation after 10 to 12 hrs by pull down assay; assay type: cell-based
[11] = biological target: Serine/threonine-protein kinase mTOR (Homo sapiens) (UniProt P42345); assay: Binding affinity to mTOR in human SQ20B cells after 10 to 12 hrs by pull down assay; assay type: cell-based
[12] = Cytotoxicity against human 786-O cells; assay type: functional, cell-based; conditions: 786-0
HOP-92 = assay: Cytotoxicity against human HOP92 cells after 72 hrs by MTT assay; assay type: functional, cell-based; conditions: HOP-92, 72 h
[13] = biological target: T2, RAC-alpha serine/threonine-protein kinase; assay: Inhibition of Akt/mTOR in human 786-O cells assessed as inhibition of nuclear export of transcription factor FOXO1a; assay type: cell-based
HCC 2998 = assay: Cytotoxicity against human HCC2998 cells after 72 hrs by MTT assay; assay type: functional, cell-based; conditions: HCC 2998, 72 h

SMILES: Oc1ccc2oc(-c3ccccc3)cc2c1CN1CCC(N2CCCCC2)CC1
IC50 (HOP-62): 54 µM
IC50 (OVCAR-3): 22 µM
IC50 (DU-145): 13 µM
IC50 (HT-29): 45 µM
IC50 [1]: 42 µM
IC50 (COLO 205): 6.3 µM
IC50 [2]: 18 µM
IC50 (HCT-116): 57 µM
IC50 (CAKI-1): 26 µM
IC50 (SQ20B [3]): 2.8 µM

SMILES: Oc1ccc2oc(Cc3ccccc3)cc2c1CN1CCN(Cc2ccccc2)CC1
IC50 (SQ20B [3]): 36 µM

SMILES: OCCN(Cc1c(O)ccc2oc(Cc3ccccc3)cc12)C1CCCCC1
IC50 (SQ20B [3]): 27 µM

Activity [4]: inactive
Activity [5]: inactive
Activity [6]: inactive
inhibition (mTORC1 (Homo sapiens) [8]): Active
Activity [9]: inactive
inhibition (mTORC1 (Homo sapiens) [10]): Dose-dependent effect
Activity [11]: Active
SMILES: O=C(CCC(=O)ON1C(=O)CCC1=O)NCCNC(=O)COC(=O)NCCOCCOCCOCCOCCOCCOCCNC(=O)C1CCN(C2CCN(Cc3c(O)ccc4oc(-c5ccccc5)cc34)CC2)CC1
Activity (SQ20B [7]): inactive

SMILES: OCCN(CCO)Cc1c(O)ccc2oc(Cc3ccccc3)cc12
IC50 (SQ20B [3]): > 200 µM

SMILES: Oc1ccc2oc(Cc3ccccc3)cc2c1CN1CCC(c2ccccc2)CC1
IC50 (SQ20B [3]): > 200 µM

SMILES: NC(=O)C1CCN(Cc2c(O)ccc3oc(Cc4ccccc4)cc23)CC1
IC50 (SQ20B [3]): 85 µM

SMILES: CCN(CC)Cc1c(O)ccc2oc(Cc3ccccc3)cc12
IC50 (SQ20B [3]): 12 µM

SMILES: CN(Cc1ccccc1)Cc1c(O)ccc2oc(Cc3ccccc3)cc12
IC50 (SQ20B [3]): 12 µM

SMILES: CON(C)Cc1c(O)ccc2oc(Cc3ccccc3)cc12
IC50 (SQ20B [3]): 40 µM

SMILES: O=CN1CCN(Cc2c(O)ccc3oc(Cc4ccccc4)cc23)CC1
IC50 (SQ20B [3]): 49 µM

SMILES: CN(Cc1c(O)ccc2oc(Cc3ccccc3)cc12)C1CCCCC1
IC50 (SQ20B [3]): 12 µM

SMILES: CN(CCO)Cc1c(O)ccc2oc(Cc3ccccc3)cc12
IC50 (SQ20B [3]): 30 µM

SMILES: O=C(c1ccccc1)c1cc2c(CN3CCC(N4CCCCC4)CC3)c(O)ccc2o1
IC50 (SQ20B [3]): 17 µM

SMILES: Oc1ccc2oc(Cc3ccccc3)cc2c1CN1CCOCC1
IC50 (SQ20B [3]): 6.5 µM

SMILES: Oc1ccc2oc(Cc3ccccc3)cc2c1CN1CCC(N2CCCCC2)CC1
IC50 (HOP-62): 11 µM
IC50 (OVCAR-3): 19 µM
IC50 (DU-145): 20 µM
IC50 (HT-29): 5.1 µM
IC50 [1]: 11 µM
IC50 (COLO 205): 3.1 µM
IC50 [2]: 3.7 µM
IC50 (HCT-116): 12 µM
IC50 (CAKI-1): 6.9 µM
IC50 (SQ20B [3]): 3 µM

SMILES: CN1CCN(Cc2c(O)ccc3oc(Cc4ccccc4)cc23)CC1
IC50 (SQ20B [3]): 18 µM

SMILES: Oc1ccc2oc(Cc3ccccc3)cc2c1CN1CCC(O)CC1
IC50 (SQ20B [3]): 13 µM

SMILES: Oc1ccc2oc(C(O)c3ccccc3)cc2c1CN1CCC(N2CCCCC2)CC1 (stereo not given)
IC50 (SQ20B [3]): 13 µM

IC50 [13]: 20 µM
SMILES: CN(C)Cc1c(O)ccc2oc(Cc3ccccc3)cc12
IC50 [12]: 10 µM
IC50 (HOP-92): 40 µM
IC50 (SQ20B [3]): 33 µM
IC50 (HCC 2998): 40 µM

SMILES: O=C(NCCOCCO)C1CCN(C2CCN(Cc3c(O)ccc4oc(Cc5ccccc5)cc34)CC2)CC1
IC50 (SQ20B [3]): 14 µM

inhibition (mTORC1 (Homo sapiens) [10]): Dose-dependent effect
SMILES: Oc1ccc2oc(Cc3ccccc3)cc2c1CN1CCC(N2CCCC2)CC1
IC50 (SQ20B [3]): 3 µM

SMILES: Oc1ccc2oc(Cc3ccccc3)cc2c1CN1CCCC(O)C1 (stereo not given)
IC50 (SQ20B [3]): 11 µM

SMILES: CO[C@H]1C[C@@H]2CC[C@@H](C)[C@@](O)(O2)C(=O)C(=O)N2CCCC[C@H]2C(=O)O[C@H]([C@H](C)C[C@@H]2CC[C@@H](OCCO)[C@H](OC)C2)CC(=O)[C@H](C)/C=C(\C)[C@@H](O)[C@@H](OC)C(=O)[C@H](C)C[C@H](C)/C=C/C=C/C=C/1C [EVEROLIMUS]
IC50 (HOP-62): 19 µM
IC50 (OVCAR-3): 16 µM
IC50 (DU-145): 8 µM
IC50 (HT-29): 15 µM
IC50 [1]: 12 µM
IC50 (COLO 205): 20 µM
IC50 [2]: 8.7 µM
IC50 (HCT-116): 12 µM
IC50 (CAKI-1): 14 µM
IC50 (SQ20B [3]): 5.5 µM

SMILES: Oc1ccc2oc(Cc3ccccc3)cc2c1CN1CCc2ccccc2C1
IC50 (SQ20B [3]): 16 µM

SMILES: COc1cccc2cc(-c3nc([C@H]4CC[C@H](C(=O)O)CC4)n4ncnc(N)c34)[nH]c12 [OSI-027]
IC50 (HOP-62): 41 µM
IC50 (OVCAR-3): 8.1 µM
IC50 (DU-145): 4.1 µM
IC50 (HT-29): 55 µM
IC50 [1]: 3.2 µM
IC50 (COLO 205): 5.8 µM
IC50 [2]: 5.8 µM
IC50 (HCT-116): 5.6 µM
IC50 (CAKI-1): 1.9 µM
IC50 (SQ20B [3]): 1.3 µM

SMILES: OCCOCCN1CCN(Cc2c(O)ccc3oc(Cc4ccccc4)cc23)CC1
IC50 (SQ20B [3]): 21 µM

Source: ChEMBL document CHEMBL3120078, “Benzofuran derivatives as a novel class of inhibitors of mTOR signaling” (Eur J Med Chem, 2014)
